High-throughput results from PubChem.
Wee1 degr inh – Wee1 degradation inhibitors, primary screen, cell-based, HeLa, Wee1K328M-luciferase, luminescence; Wee1-like protein kinase (Homo sapiens), P30291; HeLa Luc-Wee1K328M stability; 100% = proteasome inhibitor MG132 effect; reporter increase, % at 5 µM; actives 1.2% (n = 220,000);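 active = activation above the mean of all tested compounds plus 3 SD, set per screening run, cut at about 8.8% in these data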;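 also: cells exposed to compound for 20 h before luminescence read; 0% = DMSO alone and 100% = MG132 at 30 µM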
AI-2 QS mod – Vibrio harveyi AI-2 quorum sensing modulators, primary screen, JMH597 strain, luminescence/OD600 ratio; actives 0.4% (n = 300,000); Vibrio harveyi JMH597 AI-2 luminescence/OD600 ratio, 9 h; hits give low values; strain lacks LuxN and CqsS sensors; 0 = neutral-control median; AID 2094, 2009; activity change, % at 7.5 µM; in the data active = activity change below about -75%, passing the limit was not always enough; inconclusive = no clear call, values can overlap the other calls;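 also: luminescence divided by OD600 gain over 9 h not by final OD600 alone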
RanGTP-Impb inh – inhibitors of RanGTP-importin-beta interaction, primary screen, biochemical, FRET, CFP-Ran, YFP-importin-beta, homogeneous; Ran GTPase (GTP-bound) - importin-beta complex; cell-free CFP-Ran/YFP-importin-beta FRET ratio; inhibition, % (concentration not given with the values); actives 1.1% (n = 300,000);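 active = more than half of the replicate wells show a fall in the fluorescence ratio signal beyond about 16%, limit read from the data, passing the limit was not always enough; inconclusive = exactly half of the replicate wells pass the set limit; inactive = fewer than half of replicates pass the limit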;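 also: 0% = DMSO wells and 100% = Ran loaded with GDP instead of GTP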
KLK7 zymogen act – proKLK7 zymogen activators, primary screen, biochemical, fluorescence intensity; AID 652039, 2013; activation, % at 7 µM; purified proKLK7, EDANS-DABCYL substrate fluorescence; 100% is mature enzyme control, 0% vehicle; actives 0.9% (n = 370,000);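 active = activation above the mean of all tested compounds plus 3 SD, computed per campaign excluding outliers beyond control limits, cut at about 13% in these data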
Target sequence (P49862 whole entry, looked up): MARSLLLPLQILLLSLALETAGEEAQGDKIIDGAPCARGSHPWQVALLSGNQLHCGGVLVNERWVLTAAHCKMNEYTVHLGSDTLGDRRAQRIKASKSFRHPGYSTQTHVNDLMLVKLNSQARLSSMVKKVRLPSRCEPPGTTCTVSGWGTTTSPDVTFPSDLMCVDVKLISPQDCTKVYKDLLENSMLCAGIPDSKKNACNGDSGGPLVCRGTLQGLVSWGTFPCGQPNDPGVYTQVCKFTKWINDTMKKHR
Runt-SMMHC FRET – inhibitors of RUNX1 Runt–CBFb-SMMHC binding, primary screen, biochemical, FRET, Cerulean-Runt, Venus-CBFb-SMMHC, uHTS; Runt-related transcription factor 1 (Homo sapiens) + Core-binding factor subunit beta …; Cerulean-Runt/Venus-CBFb-SMMHC FRET ratio 530/480, 1 h; inhibition, % at 20 µM; actives 0.74% (n = 220,000);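 active = mean inhibition across duplicate retests at 20 µM reaching about 50%, limit read from the data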;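 also: 0% = DMSO wells and 100% = wells with excess untagged CBFb-SMMHC; inhibitors lower the FRET ratio by blocking Runt binding to CBFb-SMMHC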
Runt-CBFb FRET – inhibitors of RUNX1 Runt–CBFb binding, primary screen, biochemical, FRET, Cerulean-Runt, Venus-CBFb, uHTS | inhibition, % at 20 µM | actives 0.46% (n = 220,000) | Cerulean-Runt/Venus-CBFb FRET ratio 530/480, 1 h | AID 1496, 2009 | Runt-related transcription factor 1 (Homo sapiens) + Core-binding factor subunit beta …;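 active = inhibition over about 50% at 20 µM in the single-dose screen, limit read from the data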;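 also: 0% = DMSO wells and 100% = excess unlabeled CBFb competitor control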
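test system = Cerulean-Runt domain fusion protein, energy donor | probe or stimulus = Venus-CBFb binding partner, 100 nM | incubation = two 1 h room-temperature incubations shielded from light | detection = fluorescence energy transfer, 422 nm excitation, 530/480 nm emission | measure = loss of energy transfer signal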
Wee1 stab conf – Wee1 degradation inhibitors, confirmation, cell-based, HeLa, Wee1K328M-luciferase, luminescence, triplicate. shares compounds with Wee1 degr inh. HeLa Luc-Wee1K328M degradation; vehicle 0%, proteasome-blocked wells 100%. activation, % at 5 µM. actives 4% (n = 1,100). AID 1410, 2008; in the data active = activation above about 8.9%
* hit, by the source's call; ? = inconclusive; . = no result shown. Compounds with a hit are over-represented: about 2.9% of the library has one in this group of screens.

SMILES	Wee1 degr inh	AI-2 QS mod	RanGTP-Impb inh	KLK7 zymogen act	Runt-SMMHC FRET	Runt-CBFb FRET	Wee1 stab conf
O=C(CSc1nnc(-c2ccccc2)n1-c1ccccc1)NN=C/C=C\c1ccccc1[N+](=O)[O-]	.	.	.	1	.	.	.
O=C(CN1CCN(c2ccccn2)CC1)N1CC(O)CO1 (configuration not stated)	18*	10	7	0	-9	0	0
CCCC(=O)NC(c1ccc(Cl)cc1Cl)c1ccc2cccnc2c1O (configuration not stated)	.	28	-3	0	.	.	.
Cc1cc(O)c(NC(=O)c2cc([N+](=O)[O-])ccc2Cl)cc1C	45*	29	0	0	2	7	4
CCOC(=O)Cn1c(=O)oc2cc(S(=O)(=O)N(C)c3cccc(C)c3)ccc21	3	3	11	0	0	-2	.
CN(C(=O)N1CCN(c2ccccn2)CC1)c1ccccc1	3	12	3	0	-5	.	.
CCN(CC)c1ccc(/C=N/NC(=O)c2ccoc2C)cc1	16*	12	-2	1	21	8	0
Oc1ccccc1C=NN=Cc1c(O)ccc2ccccc12	.	.	.	0	.	.	.
CC(C)Cn1nc(NC(=O)C(C)(C)C)c2cc3ccccc3nc21	0	31	-1	3	24	11	.
O=C(Nc1ccccn1)c1ccc([N+](=O)[O-])o1	2	?	4	.	0	2	.
O=C(NCc1ccc(OC(F)(F)F)cc1)C12CN(Cc3ccccc3)CC1C(c1cccc([N+](=O)[O-])c1)=NO2 (configuration not stated)	26*	37	1	1	3	0	3
NC(=O)c1c(N)sc2c1CCCC2	1	10	-10	-2	-3	13	.
CCOC(=O)C1CCN(C(=O)c2cc3c(=O)n4cccc(C)c4nc3s2)CC1	.	14	4	0	.	.	.
CC(=O)Nc1ccccc1C(=O)C(=O)Nc1ccc(C)c(F)c1	18*	17	3	0	1	-1	8
Cc1nc2sc(C(c3ccc(C(C)C)cc3)N3CCN(CCO)CC3)c(O)n2n1 (configuration not stated)	24*	11	4	0	-1	-1	2
O=C1NC[C@H](CCCCN2C[C@H](Cc3ccc(O)cc3)N(CCc3ccccc3)C(=O)C2=O)N(CC2CCCCC2)C1=O	.	.	.	-1	.	.	.
CC1(C)CC(=O)C(C=NCC2CCN(C(=O)Cc3ccccc3)CC2)=C(O)C1	1	27	4	0	3	0	.
CC1(C(=O)NS(=O)(=O)c2cccc(OC(F)F)c2)CCN1C(=O)c1ccco1 (configuration not stated)	.	.	.	0	.	.	.
Cc1ccc(C=Nc2ccccc2C(=O)Nc2ccccc2)cc1	-1	19	1	-21	7	1	.
Cc1ccc2nc(C(C)O)[nH]c2c1 (configuration not stated)	9.5*	25	?	1	-6	.	.
Cc1cccc(N(CC(=O)N/N=C/c2ccc(C(=O)O)cc2)S(=O)(=O)c2ccccc2)c1C	.	-1	-5	-1	.	.	.
CCCCc1nc2c(C)c(N)cnc2n1Cc1cccc([N+](=O)[O-])c1	.	-7	?	0	.	.	.
COc1ccccc1-c1nnc(-c2ccc(N3CCOCC3)cc2)o1	15*	4	6	8	0	-3	-1
CCN(CCCn1c(=S)[nH]c2ccc(N3CCOCC3)cc2c1=O)c1ccccc1	0	28	-4	-20	5	-2	.
CN1CCN(C(=O)C2CC(c3c(F)cccc3Cl)=NO2)CC1 (configuration not stated)	13*	15	-2	1	1	-2	-1
SMILES	Wee1 degr inh	AI-2 QS mod	RanGTP-Impb inh	KLK7 zymogen act	Runt-SMMHC FRET	Runt-CBFb FRET	Wee1 stab conf
O=C(NC1CCN(Cc2nnnn2CCc2ccccc2)CC1)c1ccccc1F	12*	13	-3	0	0	3	-1
Nc1ccc(C(=O)OCC(=O)c2cccc([N+](=O)[O-])c2)cc1	0	21	-1	3	-1	0	.
Cc1ccc(N(C(=O)c2snc(C(N)=O)c2N)C(C(=O)NCCC(C)C)c2ccco2)cc1 (configuration not stated)	-1	3	-1	-2	9	-3	.
Cc1ccc(-n2nc(-c3ccccc3)cc2Nc2ccccc2N)cc1	11*	19	-2	0	-2	1	2
CCCn1nc(C(=O)OCC(=O)Nc2ccc(C)cc2)c2ccccc2c1=O	.	.	.	1	.	.	.
Cc1cc(NC(=O)CSc2nnc(C3COc4ccccc4O3)n2C)no1 (configuration not stated)	22*	-56	-1	0	-4	0	-3
O=C(N/N=C/c1ccc(F)cc1)c1ccccc1	12*	37	-1	-1	-1	-2	3
COc1ccc2c(=O)c(-c3ccccc3)coc2c1	9.9*	37	-2	-1	0	0	4
COC(=O)C1=C(C)N(Cc2ccccc2C(F)(F)F)C(=NCc2ccc(C(F)(F)F)cc2)NC1c1ccccc1 (configuration not stated)	.	.	.	0	.	.	.
O=C(CSCc1ccccc1)Nc1ccc2c(c1)OCO2	12*	-1	-1	0	6	-1	4
NNC(=O)/C(=C\c1ccc(Br)cc1)NC(=O)c1cccs1	6	24	6	1	-30	-1	.
CC(=O)Nc1ccc(S(=O)(=O)NCc2ccncc2)cc1	12*	8	-3	-1	-3	3	-1
O=C(NCc1ccc2c(c1)OCO2)c1cccc(C(=O)NCc2ccc3c(c2)OCO3)c1	0	-85*	0	0	2	1	.
Nc1cc(Cl)ccc1Oc1ccccc1	-1	3	3	0	-2	-1	.
